The source made the active and inactive calls. The calls are words filed in the database; no cut-off is given here.
Tests used:
Liver microsome [1] = experiment: Drug metabolism in human liver microsomes assessed as intrinsic clearance per mg protein treated with JWH-018; format: ADME
Liver microsome [2] = experiment: Drug level in human liver microsomes treated with JWH-018 at 10 uM after 20 mins by LC-MS/MS analysis; format: ADME
Summary of the method: (§1)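 Pooled human liver microsomes (75 μg) incubated with 10 μM substrate in 0.1 M KPO4 pH 7.4 with NADPH-regenerating system at 37°C. Reaction stopped with ethanol, centrifuged. Analytes quantified by positive-ESI LC-MS/MS against standards matrix-matched in reaction mixture, with confirmation by SRM-triggered enhanced product ion spectra library matching.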

Cytochrome b5 = Cytochrome b5 (Homo sapiens, UniProt P00167); experiment: Drug metabolism assessed as cytochrome b5 (unknown origin)-mediated compound formation treated with JWH-018 at 10 uM after 90 mins by LC-MS/MS analysis in presence of oxidoreductase; format: ADME; conditions: 1.5 h
Liver microsome [3] = experiment: Drug metabolism in human liver microsomes assessed as intrinsic clearance per mg protein treated with AM2201; format: ADME
[4] = molecular target: Cannabinoid receptor 1 (Mus musculus) (UniProt P47746); experiment: Activation of CB1 receptor in B6SJL mouse brain membrane assessed as [35S]-GTPgammaS binding at 10 uM after 30 mins by liquid scintillation spectrophotometric analysis; format: functional, cell membranes
Summary of the method: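 Mouse brain membrane homogenate (25 μg; whole B6SJL brains, pooled, Dounce-homogenised, spun 40,000g three times). Incubated with […], 0.1 nM [35S]GTPγS in 20 mM HEPES, 10 mM MgCl2, 100 mM NaCl, 20 U/l adenosine deaminase, 0.05% BSA, 30 min at 30°C, triplicate. Nonspecific binding with 10 μM unlabelled GTPγS. Stopped by GF/B filtration; filters counted by scintillation.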

[5] = molecular target: Cannabinoid receptor 1 (Mus musculus) (UniProt P47746); experiment: Activation of CB1 receptor in B6SJL mouse brain membrane assessed as [35S]-GTPgammaS binding at 10 uM after 30 mins by liquid scintillation spectrophotometric analysis in presence of O-2050; format: functional, cell membranes
Cytochrome P450 2C19 [6] = molecular target: T1, Cytochrome P450 2C19 (Homo sapiens, UniProt P33261); experiment: Drug metabolism assessed as intrinsic clearance for human recombinant CYP2C19-mediated compound formation per nmol protein treated with JWH-018 at 10 uM after 90 mins; format: ADME; conditions: recombinant enzyme, 1.5 h
Cytochrome P450 2C9 [7] = molecular target: T2, Cytochrome P450 2C9 (Homo sapiens, UniProt P11712); experiment: Drug metabolism assessed as intrinsic clearance for human recombinant CYP2C9-mediated compound formation per nmol protein treated with AM2201 at 10 uM after 90 mins; format: ADME; conditions: recombinant enzyme, 1.5 h
Cannabinoid receptor 1 = Cannabinoid receptor 1 (Mus musculus, UniProt P47746); experiment: Displacement of [3H]CP-55,940 from CB1 receptor in B6SJL mouse brain membrane after 90 mins by liquid scintillation spectrophotometric analysis; format: cell membranes
Summary of the method: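 B6SJL mouse brain membranes (50 μg) with 0.2 nM [3H]CP-55,940 and competitor at 0.1 nM–10 μM. Buffer 5 mM MgCl2, 50 mM Tris, 0.05% BSA; 90 min at room temperature, triplicate. Nonspecific binding set with 10 μM WIN-55,212-2. Filtered on GF/B, washed with Tris/BSA, counted by scintillation. Specific binding given as % of vehicle.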

Cytochrome P450 2D6 [8] = molecular target: T3, Cytochrome P450 2D6 (Homo sapiens, UniProt P10635); experiment: Drug metabolism assessed as intrinsic clearance for human recombinant CYP2D6-mediated compound formation per nmol protein treated with AM2201 at 10 uM after 90 mins; format: ADME; conditions: recombinant enzyme, 1.5 h
Cytochrome P450 2D6 [9] = molecular target: T3, Cytochrome P450 2D6; experiment: Drug metabolism assessed as intrinsic clearance for human recombinant CYP2D6-mediated compound formation per nmol protein treated with JWH-018 at 10 uM after 90 mins; format: ADME; conditions: recombinant enzyme, 1.5 h
Liver microsome [10] = experiment: Drug level in human liver microsomes treated with AM2201 at 10 uM after 20 mins by LC-MS/MS analysis; format: ADME; summary of the method: as §1
[11] = Drug level in human urine treated with JWH-018 by LC-MS/MS analysis; format: ADME, tissue-based
Summary of the method: (§2)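 Urine from suspected users (40 μl) incubated with or without β-glucuronidase (1.6 U/μl final) in 0.1 M sodium acetate pH 5.0, 60 min at 37°C with shaking. Analysed by positive-ESI LC-MS/MS against standards matrix-matched in blank pooled human urine, with confirmation by enhanced product ion spectra.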

Cytochrome P450 1A2 [12] = molecular target: T4, Cytochrome P450 1A2 (Homo sapiens, UniProt P05177); experiment: Drug metabolism assessed as intrinsic clearance for human recombinant CYP1A2-mediated compound formation per nmol protein treated with AM2201 at 10 uM after 90 mins; format: ADME; conditions: recombinant enzyme, 1.5 h
T4 sequence (P05177 whole entry): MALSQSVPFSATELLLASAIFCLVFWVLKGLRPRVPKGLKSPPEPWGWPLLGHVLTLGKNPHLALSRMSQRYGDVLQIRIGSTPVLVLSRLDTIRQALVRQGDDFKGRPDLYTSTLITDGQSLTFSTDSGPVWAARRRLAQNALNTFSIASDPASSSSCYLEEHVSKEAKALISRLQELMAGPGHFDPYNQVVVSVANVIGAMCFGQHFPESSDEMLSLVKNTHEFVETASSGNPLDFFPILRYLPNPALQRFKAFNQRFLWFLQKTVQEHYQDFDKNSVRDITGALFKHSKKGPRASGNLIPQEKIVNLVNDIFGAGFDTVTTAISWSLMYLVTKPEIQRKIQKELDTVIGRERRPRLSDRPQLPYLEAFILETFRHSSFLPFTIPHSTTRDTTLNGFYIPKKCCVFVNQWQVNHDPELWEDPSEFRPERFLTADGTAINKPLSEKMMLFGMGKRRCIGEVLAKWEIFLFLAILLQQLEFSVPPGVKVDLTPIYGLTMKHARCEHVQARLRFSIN

Cytochrome P450 2C19 [13] = molecular target: T1, Cytochrome P450 2C19; experiment: Drug metabolism assessed as intrinsic clearance for human recombinant CYP2C19-mediated compound formation per nmol protein treated with AM2201 at 10 uM after 90 mins; format: ADME; conditions: recombinant enzyme, 1.5 h
Cytochrome P450 2C9 [14] = molecular target: T2, Cytochrome P450 2C9; experiment: Drug metabolism assessed as intrinsic clearance for human recombinant CYP2C9-mediated compound formation per nmol protein treated with JWH-018 at 10 uM after 90 mins; format: ADME; conditions: recombinant enzyme, 1.5 h
Cytochrome P450 1A2 [15] = molecular target: T4, Cytochrome P450 1A2; experiment: Drug metabolism assessed as intrinsic clearance for human recombinant CYP1A2-mediated compound formation per nmol protein treated with JWH-018 at 10 uM after 90 mins; format: ADME; conditions: recombinant enzyme, 1.5 h
Cytochrome P450 2E1 [16] = molecular target: T5, Cytochrome P450 2E1 (Homo sapiens, UniProt P05181); experiment: Drug metabolism assessed as human recombinant CYP2E1-mediated (1-(5-fluoro-4-hydroxypentyl)-1H-indol-3-yl)(naphthalen-1-yl)methanone formation at 10 uM after 90 mins by LC-MS/MS analysis; format: ADME; conditions: recombinant enzyme, 1.5 h
Summary of the method: (§3)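 Recombinant human CYP2E1 or CYP3A4 (2 pmol) incubated with substrate at 10 μM final, dried from ethanol. Buffer 0.1 M KPO4 pH 7.4 with NADPH-regenerating system, which starts the reaction. 90 min at 37°C, triplicate, with no-substrate, no-protein and no-NADPH controls. Stopped with ethanol, centrifuged, and metabolites quantified by LC-MS/MS.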

Cytochrome P450 3A4 [17] = molecular target: T6, Cytochrome P450 3A4 (Homo sapiens, UniProt P08684); experiment: Drug metabolism assessed as human recombinant CYP3A4-mediated (1-(5-hydroxypentyl)-1H-indol-3-yl)(naphthalen-1-yl)methanone formation at 10 uM after 90 mins by LC-MS/MS analysis; format: ADME; conditions: recombinant enzyme, 1.5 h; summary of the method: as §3
Cytochrome P450 3A4 [18] = molecular target: T6, Cytochrome P450 3A4; experiment: Drug metabolism assessed as human recombinant CYP3A4-mediated 5-(3-(1-naphthoyl)-1H-indol-1-yl)pentanoic acid formation at 10 uM after 90 mins by LC-MS/MS analysis; format: ADME; conditions: recombinant enzyme, 1.5 h; summary of the method: as §3
Cytochrome P450 2E1 [19] = molecular target: T5, Cytochrome P450 2E1; experiment: Drug metabolism assessed as human recombinant CYP2E1-mediated (1-(5-hydroxypentyl)-1H-indol-3-yl)(naphthalen-1-yl)methanone formation at 10 uM after 90 mins by LC-MS/MS analysis; format: ADME; conditions: recombinant enzyme, 1.5 h; summary of the method: as §3
Cytochrome P450 3A4 [20] = molecular target: T6, Cytochrome P450 3A4; experiment: Drug metabolism assessed as human recombinant CYP3A4-mediated (1-(5-fluoro-4-hydroxypentyl)-1H-indol-3-yl)(naphthalen-1-yl)methanone formation at 10 uM after 90 mins by LC-MS/MS analysis; format: ADME; conditions: recombinant enzyme, 1.5 h; summary of the method: as §3
[21] = Drug metabolism in human urine assessed as (1-(5-hydroxypentyl)-1H-indol-3-yl)(naphthalen-1-yl)methanone formation by LC-MS/MS analysis; format: ADME, tissue-based; summary of the method: as §2
Cytochrome P450 2E1 [22] = molecular target: T5, Cytochrome P450 2E1; experiment: Drug metabolism assessed as human recombinant CYP2E1-mediated 5-(3-(1-naphthoyl)-1H-indol-1-yl)pentanoic acid formation at 10 uM after 90 mins by LC-MS/MS analysis; format: ADME; conditions: recombinant enzyme, 1.5 h; summary of the method: as §3
[23] = Drug metabolism in human urine assessed as 5-(3-(1-naphthoyl)-1H-indol-1-yl)pentanoic acid formation by LC-MS/MS analysis; format: ADME, tissue-based; summary of the method: as §2
[24] = Drug metabolism in human urine assessed as (1-(5-fluoro-4-hydroxypentyl)-1H-indol-3-yl)(naphthalen-1-yl)methanone formation by LC-MS/MS analysis; format: ADME, tissue-based; summary of the method: as §2

T2 sequence (P11712 whole entry): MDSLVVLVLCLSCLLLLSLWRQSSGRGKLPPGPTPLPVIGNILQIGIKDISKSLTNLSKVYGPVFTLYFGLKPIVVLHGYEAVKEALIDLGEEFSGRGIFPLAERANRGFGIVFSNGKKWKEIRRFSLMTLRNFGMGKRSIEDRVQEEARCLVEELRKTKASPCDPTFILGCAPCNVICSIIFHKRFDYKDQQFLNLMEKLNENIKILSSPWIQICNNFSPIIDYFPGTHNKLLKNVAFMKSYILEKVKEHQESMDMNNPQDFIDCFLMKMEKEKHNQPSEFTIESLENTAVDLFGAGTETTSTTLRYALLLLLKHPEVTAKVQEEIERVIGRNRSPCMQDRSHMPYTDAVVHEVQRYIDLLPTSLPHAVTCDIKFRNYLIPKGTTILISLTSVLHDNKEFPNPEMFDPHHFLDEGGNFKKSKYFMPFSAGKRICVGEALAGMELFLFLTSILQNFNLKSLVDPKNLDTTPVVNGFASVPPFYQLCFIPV
T5 sequence (P05181 whole entry): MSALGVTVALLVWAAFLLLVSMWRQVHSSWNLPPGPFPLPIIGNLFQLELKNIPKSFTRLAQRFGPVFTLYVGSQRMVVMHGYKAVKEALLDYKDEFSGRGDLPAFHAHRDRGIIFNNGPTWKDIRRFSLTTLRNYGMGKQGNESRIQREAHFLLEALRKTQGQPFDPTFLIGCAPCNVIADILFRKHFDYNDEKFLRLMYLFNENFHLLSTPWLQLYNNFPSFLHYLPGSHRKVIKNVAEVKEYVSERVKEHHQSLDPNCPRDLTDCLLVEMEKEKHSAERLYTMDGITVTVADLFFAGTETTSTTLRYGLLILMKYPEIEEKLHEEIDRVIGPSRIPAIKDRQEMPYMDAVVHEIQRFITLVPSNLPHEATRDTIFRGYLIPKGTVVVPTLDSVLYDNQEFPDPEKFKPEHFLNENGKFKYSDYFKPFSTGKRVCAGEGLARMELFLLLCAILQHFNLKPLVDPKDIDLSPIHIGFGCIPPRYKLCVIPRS
T6 sequence (P08684 whole entry): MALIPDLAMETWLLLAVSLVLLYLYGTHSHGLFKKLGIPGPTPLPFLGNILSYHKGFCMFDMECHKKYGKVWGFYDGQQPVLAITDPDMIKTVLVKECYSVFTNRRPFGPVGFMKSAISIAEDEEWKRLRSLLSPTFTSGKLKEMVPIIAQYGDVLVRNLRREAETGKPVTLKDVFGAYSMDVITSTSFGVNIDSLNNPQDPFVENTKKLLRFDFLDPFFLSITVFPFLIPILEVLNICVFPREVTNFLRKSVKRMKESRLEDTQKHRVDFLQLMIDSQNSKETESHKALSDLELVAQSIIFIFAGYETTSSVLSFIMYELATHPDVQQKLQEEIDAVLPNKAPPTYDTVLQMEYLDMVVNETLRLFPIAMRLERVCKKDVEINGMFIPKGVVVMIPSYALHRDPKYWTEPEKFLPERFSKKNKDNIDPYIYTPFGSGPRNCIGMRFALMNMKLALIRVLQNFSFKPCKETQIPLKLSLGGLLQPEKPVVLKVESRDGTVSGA
Chain of Cannabinoid receptor 1 (P47746 whole entry): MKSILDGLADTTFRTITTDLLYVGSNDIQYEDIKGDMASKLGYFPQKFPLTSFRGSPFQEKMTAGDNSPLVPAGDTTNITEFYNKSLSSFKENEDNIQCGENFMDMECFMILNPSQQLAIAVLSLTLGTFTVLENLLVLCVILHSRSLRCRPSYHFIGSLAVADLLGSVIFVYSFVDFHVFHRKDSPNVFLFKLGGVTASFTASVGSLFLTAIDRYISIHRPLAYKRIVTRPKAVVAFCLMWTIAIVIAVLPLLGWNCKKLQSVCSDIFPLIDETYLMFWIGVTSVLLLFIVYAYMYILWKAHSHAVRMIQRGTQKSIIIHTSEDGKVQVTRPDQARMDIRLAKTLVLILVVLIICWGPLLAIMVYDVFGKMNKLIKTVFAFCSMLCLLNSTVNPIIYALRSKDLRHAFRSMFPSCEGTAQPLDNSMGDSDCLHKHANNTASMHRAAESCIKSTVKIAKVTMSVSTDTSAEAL
Chain of Cannabinoid receptor 1 (Mus musculus) (P47746 whole entry): as above
T3 sequence (P10635 whole entry): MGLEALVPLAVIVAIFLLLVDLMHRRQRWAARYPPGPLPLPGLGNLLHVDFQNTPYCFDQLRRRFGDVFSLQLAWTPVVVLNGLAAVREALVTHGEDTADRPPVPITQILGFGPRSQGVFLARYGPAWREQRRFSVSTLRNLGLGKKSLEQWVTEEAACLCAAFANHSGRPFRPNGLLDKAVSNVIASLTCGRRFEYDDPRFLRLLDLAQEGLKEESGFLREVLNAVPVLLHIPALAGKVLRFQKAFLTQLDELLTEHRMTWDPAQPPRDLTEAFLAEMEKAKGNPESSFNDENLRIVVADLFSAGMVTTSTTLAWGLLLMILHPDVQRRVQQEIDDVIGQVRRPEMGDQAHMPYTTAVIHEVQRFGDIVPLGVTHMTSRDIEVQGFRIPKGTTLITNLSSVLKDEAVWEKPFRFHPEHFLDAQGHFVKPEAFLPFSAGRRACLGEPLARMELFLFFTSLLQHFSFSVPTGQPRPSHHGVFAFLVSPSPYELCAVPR
T1 sequence (P33261 whole entry): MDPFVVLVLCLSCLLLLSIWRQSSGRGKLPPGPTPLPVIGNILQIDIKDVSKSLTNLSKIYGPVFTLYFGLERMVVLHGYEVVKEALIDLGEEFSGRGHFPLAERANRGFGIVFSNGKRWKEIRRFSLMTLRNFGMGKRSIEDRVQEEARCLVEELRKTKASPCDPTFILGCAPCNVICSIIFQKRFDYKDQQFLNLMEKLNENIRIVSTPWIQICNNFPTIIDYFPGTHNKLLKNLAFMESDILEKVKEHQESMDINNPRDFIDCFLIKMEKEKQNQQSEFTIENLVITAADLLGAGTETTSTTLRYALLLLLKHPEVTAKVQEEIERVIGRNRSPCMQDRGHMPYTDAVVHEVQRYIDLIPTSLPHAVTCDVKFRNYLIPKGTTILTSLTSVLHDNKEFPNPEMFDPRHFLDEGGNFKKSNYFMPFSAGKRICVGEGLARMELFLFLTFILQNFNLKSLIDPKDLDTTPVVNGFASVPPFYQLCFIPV
Chain of Cytochrome b5 (P00167 whole entry): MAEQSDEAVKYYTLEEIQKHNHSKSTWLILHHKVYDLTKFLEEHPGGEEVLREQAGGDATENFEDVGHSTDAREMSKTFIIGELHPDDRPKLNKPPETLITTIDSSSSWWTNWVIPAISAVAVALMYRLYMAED

Structure (SMILES) | CLH (Liver microsome [1]) [µL/min/mg] | Drug metabolism (Liver microsome [2]) | CLH (Liver microsome [3]) [µL/min/g] | Activity [4] | Activity [5] | CL (Cytochrome P450 2C19 [6]) [µL/min] | CL (Cytochrome P450 2C9 [7]) [µL/min] | Ki (Cannabinoid receptor 1) [nM] | CL (Cytochrome P450 2D6 [8]) [µL/min] | CL (Cytochrome P450 2D6 [9]) [µL/min] | Drug metabolism [11] | CL (Cytochrome P450 1A2 [12]) [µL/min] | CL (Cytochrome P450 2C19 [13]) [µL/min] | CL (Cytochrome P450 2C9 [14]) [µL/min] | CL (Cytochrome P450 1A2 [15]) [µL/min] | also measured
CCCCCn1cc(C(=O)c2cccc3ccccc23)c2ccc(O)cc21 | 1 | metabolite_detected | 0 |  |  |  |  |  |  |  |  |  |  |  |  | Drug metabolism (Cytochrome b5): metabolite_detected
CCCCCn1cc(C(=O)c2cccc3ccccc23)c2cccc(O)c21 | 0 | metabolite_detected | 0 |  |  |  |  |  |  |  |  |  |  |  |  | 
CCCCCCC(C)(C)c1ccc([C@@H]2C[C@H](O)CC[C@H]2CCCO)c(O)c1 |  |  |  | Active | inactive |  |  |  |  |  |  |  |  |  |  | 
O=C(c1cccc2ccccc12)c1cn(CCCCCO)c2ccccc12 | 0.5 |  | 0.483 | Active | inactive | 6.5 | 63 | 35 | 3.7 | 9.3 | metabolite_detected | 19 | 32 | 1035 | 157 | Drug metabolism (Liver microsome [10]): 8.53 ng/mL
O=C(c1cccc2ccccc12)c1cn(CCCCCF)c2ccccc12 |  |  |  | Active | inactive |  |  | 0.395 |  |  |  |  |  |  |  | Drug metabolism (Cytochrome P450 2E1 [16]): metabolite_not_detected; Drug metabolism (Cytochrome P450 3A4 [17]): metabolite_not_detected; Drug metabolism (Cytochrome P450 3A4 [18]): metabolite_not_detected; Drug metabolism (Cytochrome P450 2E1 [19]): metabolite_not_detected; Drug metabolism (Cytochrome P450 3A4 [20]): metabolite_not_detected; Drug metabolism [21]: metabolite_detected; Drug metabolism (Cytochrome P450 2E1 [22]): metabolite_not_detected; Drug metabolism [23]: metabolite_detected; Drug metabolism [24]: metabolite_detected
CCCCCc1cc(O)c2c(c1)OC(C)(C)[C@@H]1CCC(C)=C[C@@H]21 |  |  |  | Active | inactive |  |  |  |  |  |  |  |  |  |  | 
O=C(c1cccc2ccccc12)c1cn(CCCC(O)CF)c2ccccc12 (stereo not given) |  |  | 0.124 | Active |  |  | 63 |  | 3.7 |  |  | 19 | 32 |  |  | 
CCCCCn1cc(C(=O)c2cccc3ccccc23)c2cc(O)ccc21 | 0.52 | metabolite_detected | 0 |  |  |  |  |  |  |  |  |  |  |  |  | 
O=C(O)CCCCn1cc(C(=O)c2cccc3ccccc23)c2ccccc21 | 0 |  | 0.6 | inactive |  | 0 | 111 | > 10000 | 0.371 | 0 | metabolite_detected | 89 | 28 | 0 | 23 | Drug metabolism (Liver microsome [10]): 4.7 ng/mL
CC(O)CCCn1cc(C(=O)c2cccc3ccccc23)c2ccccc21 (stereo not given) | 0.574 |  |  | Active | inactive | 48.7 |  | 15.4 |  | 13.4 | metabolite_detected |  |  | 375 | 306 | 
